Source: the EternaBench riboswitch data

System: MS2 coat protein
Test: apparent Kd, MS2 coat protein; higher = weaker binding; RNA-MaP array; FMN 200 µM where present
Procedure, shortened: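 Green signal was scaled to red-channel RNA signal and control-cluster median Fmax, and the apparent Kd was taken as the median of filtered per-cluster binding-curve fits. The binding series used SNAP-549-labelled MS2 coat protein from 0.7 or 1.5 nM, doubling to 3 µM, on designs transcribed by stalled E. coli RNA polymerase on Illumina sequencing-chip clusters. Each series ran without and then with constant ligand in 100 mM Tris-HCl pH 7.5, 80 mM KCl, 4 mM MgCl2, BSA, DTT, yeast tRNA and Tween-20.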

[1] = designed as: OFF switch for flavin mononucleotide, no ligand
[2] = ligand present: flavin mononucleotide, designed as: OFF switch for flavin mononucleotide
[3] = designed as: ON switch for flavin mononucleotide, no ligand
[4] = ligand present: flavin mononucleotide, designed as: ON switch for flavin mononucleotide

| Sequence | apparent Kd [1] [nM] | apparent Kd [2] [nM] | apparent Kd [3] [nM] | apparent Kd [4] [nM] |
| --- | --- | --- | --- | --- |
| GAAUAAUUGAUCCUUUUUUAUUACAUGAGGAUCACCCAUGUGCAGGAUAUCGAUUGUUGUAGUUUCGAGAAGGGCAAGAACUGU | 187 | 280 |  |  |
| GAAUGAAAGCAGAAGGCCGCACAUGAGGAUCACCCAUGUGAAAACAGAUGGAGGAUAUGCGAACGUUCGCUUUGAAAAGUAAAG |  |  | 13.5 | 6.35 |
| GAAUGUCGGGUAGGAUAUGACGUGCCACGGAGGUCAGAAGGGCCACGACAUGAGGAUCACCCAUGUACUGUAUUCCUUUUUCAA | 22.9 | 60.4 |  |  |
| GAAUUAUUGAUCCAAUUUUACAACAUGAGGAUCACCCAUGUGCAGGAUAUCGUGUGUUUUAUAUUCGAGAAGGGCAUGAACUUU | 213 | 495 |  |  |
| GACAUCGCAGGAUAUUAUUGUUUGUACAUGAGGAUCACCCAUGUUAAUUGGGUUAGUGUUUAAGAAGGGCGGUGUC | 1340 | 901 |  |  |
| GACAUUAUAGGAUAUACAUGAGGAUCACCCAUGUCCGGCGGCCACCGCCAUUCACUGUGUAGAAGGGUAGUUUG | 87.9 | 68.8 |  |  |
| GACCCAAAUGAGAAGGUGUGUAUAAAUUAUAUACAAGGAUAUCGGUCGAGCGUGUUGACAUGAGGAUCACCCAUGUUGUGGGUU |  |  | 57.1 | 25.7 |
| GACCUAUAGGUAGGAUAUCAUUGCGAUUAGCUAUGAGAAGGACCACAUGAGGAUCACCCAUGUCCUCUAAUUAGCCAUUUGGUC | 380 | 1040 |  |  |
| GACGAAUAGCUAGGAUAUCGUAAAUCAUUGGUAGUCUCUAUUCACAUGAGGAUCACCCAUGUAAUCGAGAAGGAGCACUCGUUC | 80.4 | 240 |  |  |
| GACGUCGGAAGUCGACGCCACUACAAGGAUAUGCACAUGAGGAUCACCCAUGUUACGAAAUCGUAGCAGAAGGUGUAGUCGUCU |  |  | 245 | 24 |
| GACUGCAUGUAAGGAUAUCGACUGGAUAACAGUCGAGAAGGUACAUGAGGAUCACCCAUGUAAUAAGAUCAAUAAUAAGCAGUC | 14.4 | 31.3 |  |  |
| GACUGCCGAGGAUAUACAUGAGGAUCACCCAUGUGCUUCAGCAUUUUUUAAUGCAUGGGUAGAAGGCGGUAGUC | 32.6 | 68.5 |  |  |
| GACUUGUUAGGAUAUCUUACUUUUGCAUCAUAGUAACCAUUGGAGAAGGGACAUGAGGAUCACCCAUGUUUGGU | 34.7 | 35 |  |  |
| GAGAAACAUGAGGAUCACCCAUGUGAGGAUAUGCGUACGUUGUCCGUAGGCGACGUGCGCAGAAGGCGCAAAGG | 83.9 | 118 |  |  |
| GAGAAGAGUAUAGGAUAUUAAGAAACAUGAGGAUCACCCAUGUAGUGAGUGUGAGAAGGGUAGGAGGUGGUAGGAGGAUCCAGG |  |  | 22.3 | 16.4 |
| GAGCUAUGAGGAUAUGCAUAGAUACGGAUUCGUGUAGUACUACAUGAGGAUCACCCAUGUAGAAGGCGUGGCUG | 18.5 | 20.5 |  |  |
| GAGCUGCAGACAGGAUAUGAGACCGCCACGGUCUCAGAAGGGUCAUGUUCUACAUGAGGAUCACCCAUGUCGGACAGCUCGAAG |  |  | 140 | 11.8 |
| GAGGAACAUGAGGAUCACCCAUGUGAGGAUAUGCAUAGUGAGGUAGUAGACGUUGAAUGCAGAAGGUACACUGA | 47.6 | 34.3 |  |  |
| GAGGACUGUGCAGGAUAUACAUGAGGAUCACCCAUGUAGGUCGGUUCGAAAGUAGAAGGGCACGAUUGUCGAUAGCACGCGUGA | 97.5 | 39.2 |  |  |

| Sequence | apparent Kd [1] [nM] | apparent Kd [2] [nM] | apparent Kd [3] [nM] | apparent Kd [4] [nM] |
| --- | --- | --- | --- | --- |
| GAGGAGCAAGGAUAUACGAGGAUAUGGUAGUUUGUAGAGUGACAUGAGGAUCACCCAUGUAGAAGGUGCGAGGG | 64.2 | 52.9 |  |  |
| GAGGCACAUGAGGAUCACCCAUGUGGGUAUAACAUAGGAUAUCACCAACAAAAUACCCGGUGAGAAGGAUGAUGCC |  |  | 217 | 113 |
| GAGUACUGAGGAUAUACAUGAGGAUCACCCAUGUGUUCCAGCUAGGAAACUAGCAAAAGUAGAAGGCAGUACUG | 19.5 | 156 |  |  |
| GAGUAGAAGUUAGGAUAUUGGAUAGGGACGGAAUAAGAAGGAGCAAGACAUGAGGAUCACCCAUGUGUAGAAGAAGAGAUCCUC | 448 | 168 |  |  |
| GAGUCACUAUUAGAACCGAUACGAACAUGAGGAUCACCCAUGUAGGAUAUGCUAAAAGUUGUGUUGCAGAAGGACAUUUAUCGC | 9.81 | 9.06 |  |  |
| GAGUGACAUGAGGAUCACCCAUGUGAGGAUAUCGGACGGACCAAAUUAACAAUUUUUGCGAGAAGGCACAUCGG | 59.5 | 72.4 |  |  |
| GAGUGACGAUUAGGAUAUAUAGUGAUAAUGAUAAUAGAAGGAAUUGACAUGAGGAUCACCCAUGUAGGACUAAUCCAGAGAGAG |  |  | 64.2 | 62.2 |
| GAGUGGAAGGCCGCUACAUGAGGAUCACCCAUGUGCUAAGCACAGGAUAUCGCGCGGGCCCGGCGCGAGAAGGGUGACGGCCUU |  |  | 1010 | 272 |
| GAGUGGAAGGCCGCUACAUGAGGAUCACCCAUGUGCUAAGCACAGGAUAUCGCGCUAGCCCGGCGCGAGAAGGGUGACGGCCUU |  |  | 577 | 276 |
| GAGUGGCAAGGAUAUACAGUGGAGAGGAUGGCAAGAGGUGGACAUGAGGAUCACCCAUGUAGAAGGUGCAGAGA | 154 | 235 |  |  |
| GAUAAAGGAGUAGGAUAUGCACAUGGUAGGCUUAUCUUUAUGGCGACAUGAGGAUCACCCAUGUUGCAGAAGGGCUUCCCAUUG | 34 | 25.9 |  |  |
| GAUAGGAAGUAAGGAUAUAGACAUGAGGAUCACCCAUGUCUGUGCCGCGUGGAUGAAGGGAGUGUCUAGAAGGUACUGCUCUGU | 15.5 | 7.5 |  |  |
| GAUAGGACAGAGAAGGACAUGGCUAGAGAUACUAGCAUAUGAACCUUCACAUGAGGAUCACCCAUGUAGGAUAUCUGUCCUAUC | 3.8 | 4.86 |  |  |
| GAUCAACAUGAGGAUCACCCAUGUGAGGAUAUGAUACUAUGUACUUCGGUACAUAGUAUCAGAAGGCAUAUAAA | 44.7 | 35.2 |  |  |
| GAUCAACAUGAGGAUCACCCAUGUGAGGAUAUGAUACUAUGUACUUCGGUACAUAGUAUCAGAAGGCAUGUAAA | 50.1 | 42.5 |  |  |
| GAUCUCGUAGUGAGGAUAUUGCUCAUAGACAAUAGUAAGAAGGCACAUGAGGAUCACCCAUGUCGAGUGAGGUU | 69.9 | 143 |  |  |
| GAUUAACAUGAGGAUCACCCAUGUCGUUAAAUGGGAGGAUAUACGUGGACCGUAGUCCGCGUAGAAGGCCUAAUUG |  |  | 144 | 29.2 |
| GAUUAACAUGAGGAUCACCCAUGUGAGGAUAUGGACUGGCUCACUUUUCGAUUCCCGUCUAGAAGGCGCAUUUU | 50.1 | 50.1 |  |  |
| GAUUAUAAGUAAGGAUAUGUAUAUGAAACAUCUACAGAAGGUACAUGAGGAUCACCCAUGUUCUUGCAGCGUGACUCUGUGAUC | 63.6 | 130 |  |  |

| Sequence | apparent Kd [1] [nM] | apparent Kd [2] [nM] | apparent Kd [3] [nM] | apparent Kd [4] [nM] |
| --- | --- | --- | --- | --- |
| GAUUCGGGAGGAUAUACAUGAGGAUCACCCAUGUGUUUUUUGUGUGUUAUGUUAUCGUGUAGAAGGUUUGGGUC | 144 | 203 |  |  |
| GAUUGUGAAGGAUAUACUGGAGGAGUGCGAUAGAAGCACGAACAUGAGGAUCACCCAUGUAGAAGGUCAGGAGU | 34.5 | 21.6 |  |  |
| GCAACGCCUGACAUGAGGAUCACCCAUGUUAGAUUGUUAUGUCAGGAUAUAGUCUAGAAACUAGACUAGAAGGGAUAUGUUGCU |  |  | 1010 | 161 |
| GCAAUAGCAUGAGGAUAUGCUGGAGUUUAGACAGCAGAAGGCAUGUCAUAAGACAUGAGGAUCACCCAUGUAGUUACAAUGGCA |  |  | 26.9 | 11.3 |
| GCAAUGCCUGACAUGAGGAUCACCCAUGUUAGAUUGUUAUGUCAGGAUAUUGUCUAGAAACUAGACAAGAAGGGAUGCAUUGCU |  |  | 313 | 25.1 |
| GCAAUGUGAUAAGGAUAUCCAAUGGCAUCCCUAGGAGAAGGUAUCACAUGAGGAUCACCCAUGUGAAGGACGGGUUAUCGCAAA |  | 211 |  |  |
| GCACAUGGCAUAGGAUAUAGAAGUAUACAUUAUAUAGGUAGUGUCACAACACUAGAAGGAUGAAACAUGAGGAUCACCCAUGUA |  |  | 16.2 | 12.3 |
| GCACCAAGAGGAUAUACCGAGGUCAUCUACUUUGCAUAGCGACAUGAGGAUCACCCAUGUAGAAGGUUUGUCGU | 95.4 | 80.6 |  |  |
| GCACCUCUAUUUGAACCGAUACGAACAUGAGGAUCACCCAUGUAGGAUAUGCUAAAAGUUGUGUUGCAGAAGGACAUUUAGUGC | 10.7 | 10.5 |  |  |
| GCACGACAUGUAGGAUAUCGAGCGCCGGGCGCUCGAGAAGGACAUGAGGAUCACCCAUGUAUUCUGAGUGACCGAGGUCGAUGC | 31.2 | 180 |  |  |
| GCACGAGACUAAGGAUAUGGAGUGUCUACAUUAAACAUGAGGAUCACCCAUGUAAAGAGUACGAUUCAGAAGGUAGAGACGUGC |  |  | 51.5 | 23.5 |
| GCACGGCAUGUAGGAUAUGCAUAGCAUUGCUAUGCAGAAGGACAUGAGGAUCACCCAUGUAUGUAUUCCAUACAAUUCCCGUGC | 5.86 | 12 |  |  |
| GCACGGUAAGUGAGGAUAUACCUCUGGAUACAGAGGUAGAAGGCACAUGAGGAUCACCCAUGUCCAAGCCGUGC | 23.7 | 103 |  |  |
| GCACGGUAUGUAGGAUAUGCAUAGCAUUGCUAUGCAGAAGGACAUGAGGAUCACCCAUGUAUGUAUUCCAUACUAAUCCCGUGC | 5.89 | 5.79 |  |  |
| GCACGGUUUGUAGGAUAUGCAUAGCAUUGCUAUGCAGAAGGACAUGAGGAUCACCCAUGUAUGUAUUCCAUACAUUUCCCGUGC | 5.62 | 5.63 |  |  |
| GCACGUAGACAGAAGGCGACAUGAGGAUCACCCAUGUUGGCUCGGGUAUGACCAAUCCGCAUGAUCGAGGAUAUGUCCGCGGGC | 265 | 19.2 |  |  |
| GCACUGACAGGAUAUACAUGAGGAUCACCCAUGUGACCCUUAUAGUACUCGCGUACUGGUAGAAGGGUCUGUGC | 78.8 | 558 |  |  |
| GCACUGCGAGGAUAUACAUGAGGAUCACCCAUGUGUCGGCAGCGAUGCCAGUACAAAUGUAGAAGGCGCGUAAA | 25.9 | 114 |  |  |
